Data as given in PubChem BioAssay AID651999 (Sanford-Burnham Center for Chemical Genomics, 2013).
Out of some 360,000 compounds screened, about 1,400 (0.39%) were called active.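 How the source made its calls: active means pattern-corrected inhibition above about 35%, with an unprinted fluorescence ratio check between 0.5 and 1.5 (limit read from the data, passing the limit was not always enough); inactive means the rest.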 Only a selection was taken, and actives are over-represented in it overall.

biological target: COP9 signalosome complex subunit 5 (Homo sapiens) (UniProt Q92905); test: inhibitors of CSN-mediated cullin deneddylation, primary screen, biochemical, fluorescence polarization, uHTS (AID 651999); conditions: Purified CSN, SCF-Nedd8-OG deneddylation, at 12.5 µM, active compounds read high;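 further: 0% = enzyme with substrate and 100% = substrate without enzyme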
Summary of the method: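 Assay system: Purified human Csn5 enzyme expressed in HEK293T cells | Amount: Enzyme 0.24 nM | Measured by: Fluorescence polarization readout | Medium: Tris/NaCl/DTT buffer, pH 7.5 | Compound dosing: One concentration, 12.5 µM, 0.25% DMSO | Times: 90 min incubation of compound, enzyme and substrate at room temperature | Control set: no-enzyme wells high, enzyme-with-substrate wells low | Read-out: % inhibition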

Chain of COP9 signalosome complex subunit 5 (Homo sapiens) (Q92905 whole entry, looked up, one chain of several): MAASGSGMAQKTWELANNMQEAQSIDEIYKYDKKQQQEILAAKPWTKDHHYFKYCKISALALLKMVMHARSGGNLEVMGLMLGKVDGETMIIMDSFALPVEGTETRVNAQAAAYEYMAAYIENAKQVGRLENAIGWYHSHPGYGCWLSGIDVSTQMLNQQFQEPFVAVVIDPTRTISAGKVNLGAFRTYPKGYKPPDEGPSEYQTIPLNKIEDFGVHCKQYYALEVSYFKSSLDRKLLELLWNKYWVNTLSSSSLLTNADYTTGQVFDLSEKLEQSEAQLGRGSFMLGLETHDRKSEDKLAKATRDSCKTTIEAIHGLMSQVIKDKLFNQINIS

| SMILES | inhibition |
| --- | --- |
| COc1ccccc1N=Nc1c(O)[nH]c(=S)[nH]c1=O | 64.6% (active) |
| Cc1cccc(-n2c(O)c(/C=N/N3CCOCC3)c(=O)[nH]c2=S)c1 | -0.17% (inactive) |
| C=CC12CN(C)[C@@H]3C4CO[C@H](C[C@H]41)[C@]1(C(=O)Nc4ccccc41)[C@@H]32 (stereo not given in full) | 6.32% (inactive) |
| Cn1c(O)c(C=NCCN2CCNCC2)c(=O)n(C)c1=O | 2.48% (inactive) |
| O=C1CC(=O)N(Cc2ccccc2)C(=O)N1CCCCCCN1C(=O)CC(=O)N(Cc2ccccc2)C1=O | 81.1% (active) |
| COc1ccc(NC(=O)N2Cc3ccccc3-n3nncc3C2)cc1 | 1.89% (inactive) |
| CC(C)(C)c1ccc(CN2C(=O)CN=C(c3ccccc3)c3ccccc32)cc1 | -0.66% (inactive) |
| COC(=O)C1=C(c2cc3ccccc3s2)C[C@@H]2CC[C@H]1N2C(=O)NC(C)C | 4.07% (inactive) |
| COc1ccc(N2C(=O)/C(=C/c3ccco3)C(=O)NC2=S)cc1 | 39.6% (active) |
| CCN1CCN(c2nc3c(c(=O)[nH]2)CCC3)CC1 | 2.3% (inactive) |
| O=C(CN1CCCC1=O)NCCc1ccccc1 | -4.34% (inactive) |
| CCOCCc1c(O)[nH]c(=S)[nH]c1=O | -1.36% (inactive) |
| O=C1N=c2ccccc2=C/C1=C\c1c(O)[nH]c(=S)[nH]c1=O | 3.94% (inactive) |
| CC(=O)Nc1ccccc1C(=O)OCC(=O)c1cccc2ccccc12 | -2.94% (inactive) |
| CCNc1nc2[nH]c(=O)c3c(c2s1)OC(N)=C(C#N)C3c1cccs1 (stereo not given) | 7.11% (inactive) |
